From PubChem BioAssay
m5-HT2A agonist: mouse Htr2a agonists via beta-arrestin recruitment, primary screen, cell-based, luminescence | 5-hydroxytryptamine receptor 2A (Mus musculus), P35363 | CHO-K1 mHTR2A beta-arrestin complementation; percent of 30 µM serotonin response | activation, % at 7.6 µM | actives 0.66% (n = 360,000) | AID 624169, 2012;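 active = activation above a run cutoff, the mean activation of all tested compounds plus 3 SD, cut at about 14% in these data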;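 also: 0% = plate median of compound wells and 100% = 30 µM serotonin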
CXCR6 inh: CXCR6 receptor inhibitors, primary screen, cell-based, beta-arrestin, luminescence, CHO-K1 PathHunter, 1536-well | C-X-C chemokine receptor type 6 (Homo sapiens), O00574 | inhibition, % at 20 µM | actives 0.36% (n = 360,000) | AID 602244, 2012; in the data active = inhibition above about 34%, passing the limit was not always enough;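 also: antagonist mode with CXCL16 agonist at 10 nM final; 0% = 10 nM CXCL16 with DMSO and 100% = unstimulated wells without agonist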
Target sequence (O00574 whole entry, looked up): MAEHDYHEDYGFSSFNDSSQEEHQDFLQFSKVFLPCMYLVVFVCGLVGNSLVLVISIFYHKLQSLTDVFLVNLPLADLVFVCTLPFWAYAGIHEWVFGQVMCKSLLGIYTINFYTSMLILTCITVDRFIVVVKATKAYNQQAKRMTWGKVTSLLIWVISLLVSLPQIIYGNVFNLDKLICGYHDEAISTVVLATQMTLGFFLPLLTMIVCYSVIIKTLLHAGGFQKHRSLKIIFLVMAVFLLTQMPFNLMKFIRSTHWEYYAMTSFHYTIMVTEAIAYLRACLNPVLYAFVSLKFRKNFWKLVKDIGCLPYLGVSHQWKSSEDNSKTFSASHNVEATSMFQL
APJ antag: antagonists of human apelin receptor APJ, primary screen, CHO-K1 cells, beta-arrestin complementation, luminescence; actives 0.32% (n = 330,000); AID 2521, 2010; P35414; inhibition, % at 20 µM;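 active = inhibition above about 40% at 20 µM, limit read from the data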;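 also: cells challenged with 10 nM apelin-13 agonist together with compound; plate controls were apelin-13 plus DMSO wells for no effect and DMSO wells lacking apelin-13 for full effect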
APJ agonist: agonists of human apelin receptor APJ, primary screen, CHO-K1 cells, PathHunter beta-arrestin, luminescence; P35414; activation, % at 20 µM; 0% DMSO wells, 100% apelin; actives 0.11% (n = 330,000);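 active = activation more than six SD over the plate average, tested at 20 µM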;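 also: 0% = DMSO alone and 100% = apelin-13 at 10 nM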
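Assay system – PathHunter CHO-K1 APJ (AGTRL-1) beta-arrestin reporter cells · Compound – one dose, 20 µM compound, 1% DMSO · Timing – compound 90 min 25 °C, reagent 1 h · Measured by – luminescence from split beta-galactosidase complementation, Galacton Star/Emerald II substrate · Measure – beta-arrestin recruitment to APJ as agonist activity, luminescent signal · Benchmarks – DMSO vs Apelin-13 10 nM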
CCR6 antag: CCR6 receptor antagonists, primary screen, cell-based, CHO-K1, luminescence, beta-arrestin, uHTS; actives 0.49% (n = 340,000); AID 493098, 2011; inhibition, % at 20 µM; CHO-K1 CCR6 PathHunter beta-arrestin, CCL20-stimulated;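 active = compounds whose inhibition of the agonist-driven luminescence signal at 20 µM reaches about 50%, limit read from the data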;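 also: cells stimulated with CCL20 at 14 nM final; plate controls were DMSO with CCL20 for no effect and DMSO without agonist for full effect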
EBI2 antag: EBI2 receptor antagonists, beta-arrestin recruitment, primary screen, cell-based, luminescence, 7a,25-OHC stimulation, uHTS. inhibition, % at 5 µM. actives 0.81% (n = 360,000). G-protein coupled receptor 183 (Homo sapiens), P32249. 7a,25-OHC stimulated; in the data active = inhibition above about 38%;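 also: enzyme fragment complementation signal reports receptor beta-arrestin coupling in cells; 0% = agonist plus DMSO wells and 100% = wells without agonist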
CXCR6 antag conf: CXCR6 receptor antagonists, confirmation, cell-based, single concentration, beta-arrestin, luminescence; actives 65% (n = 700); shares compounds with CXCR6 inh; inhibition, % at 20 µM; CHO-K1 CXCR6 PathHunter beta-arrestin;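 active = mean inhibition over four retests above 40%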;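 also: receptor stimulated with 10 nM CXCL16 agonist; beta-galactosidase fragment complementation upon beta-arrestin recruitment to receptor; plate controls were CXCL16 plus DMSO for no effect and DMSO without CXCL16 for full effect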
Numbers without * were called inactive; · = no result shown. Compounds with a hit are over-represented: about 2.1% of the library has one in this group of screens.

SMILES	m5-HT2A agonist	CXCR6 inh	APJ antag	APJ agonist	CCR6 antag	EBI2 antag	CXCR6 antag conf
COc1cc(N2C(=O)C=CC2=O)ccc1N1C(=O)C=CC1=O	7	106*	·	·	107*	23	47*
Cc1cc(C)n2nc(SCC(=O)Nc3ccc(F)c(F)c3F)nc2n1	-5	2	4	-1	8	-21	·
O=C1CC(Sc2nnnn2-c2ccccc2)C(=O)N1c1cccc(Cl)c1 (stereo not drawn)	-4	94*	27	-1	·	7	59*
O=C1Nc2ccc(F)cc2C12Nc1ccccc1-c1nnc(SCc3ccccc3)nc1O2 (stereo not drawn)	-5	5	32	-12	30	19	·
Cc1ccc(NC(=S)N/N=C/c2ccc([N+](=O)[O-])s2)cc1	-6	52*	-21	1	72*	50*	72*
CC(C)CC1C(=O)N(Cc2cn(CC3CCCCC3)nn2)CCS(=O)(=O)N1Cc1ccc(-c2ccc(Cl)c(Cl)c2)cc1 (stereo not drawn)	4	104*	·	·	·	17	15
CCCCN(C)CCNC(=O)CN1C(=O)CSc2ccc(S(=O)(=O)N3CCOCC3)cc21	5	0	-5	-3	4	-1	·
CCOC(=O)c1ccc(NC(=S)NC(=O)c2cncc(Br)c2)cc1	6	42*	38	-7	60*	1	21
N/C(Cc1ccc([N+](=O)[O-])cc1)=N\OC(=O)c1cccc(Br)c1	-2	-24	-40	4	2	-2	·
COc1ccc(NC(=S)N(CCc2c(C)[nH]c3ccccc23)Cc2cccnc2)cc1	13	37*	-7	-4	7	5	23
Cc1ccc(C(=O)NNC(=S)NC(=O)c2ccccc2)cc1	-9	36*	12	-5	·	-6	44*
CC(=NNC(=S)N1CCCCC1)c1cccc(C)n1	-4	43*	·	·	23	2	20
COc1cc(C(=O)O/N=C(\N)Cc2ccc([N+](=O)[O-])cc2)cc(OC)c1OC	1	-15	-53	13	-23	-8	·
O=C1Nc2ccccc2C1=Nc1ccccc1-c1ccccc1	-3	25	·	·	21	8	·
Cc1occc1C(=O)NNC(=S)NC(=O)COc1ccc(Cl)cc1Cl	11	42*	29	-4	48	3	37
Cc1cc(NC(=O)CCN2C(=O)C3C4CCC(C4)C3C2=O)c(C)cc1Br (stereo not drawn)	0	-10	12	-3	-6	8	·
CCOc1ccc(NCc2cc3c(C(C)(C)C)nn(-c4ccccc4)c3[nH]c2=O)cc1	-2	48*	18	-4	23	18	25
O=C(C=P(c1ccccc1)(c1ccccc1)c1ccccc1)c1ccccc1-c1ccccc1C(=O)C=P(c1ccccc1)(c1ccccc1)c1ccccc1	-2	71*	·	·	88*	3	39
O=S(=O)(c1ccc(Br)s1)N1CCC2(CC1)OCCO2	2	0	5	-8	6	-11	·
CN(C1CCCCC1)S(=O)(=O)c1cccc2nsnc12	3	-1	19	-3	16	4	·
Cc1cc(C)nc(SCc2cc(=O)c(OC(=O)c3ccc(S(=O)(=O)N(C)C)cc3)co2)n1	-1	6	12	0	5	-2	·
O=C1C=CC2(C=C1)O[C@H](Cc1ccccc1)[C@@H](Cc1ccccc1)O2	-1	76*	·	·	94*	85*	71*
O=C(NCCCN1CCN(c2cccc(Cl)c2)CC1)c1ccc(N2CCCC2=O)cc1	4	7	11	-2	13	1	·
N#CC(C#N)=C1C=CC=CN1/C(=C\c1ccco1)C(=O)c1ccc(-c2ccccc2)cc1	0	44*	·	·	83*	29	51*
N#Cc1ncc(Cc2ccccc2)nc1C#N	3	-9	-7	0	-1	7	·
SMILES	m5-HT2A agonist	CXCR6 inh	APJ antag	APJ agonist	CCR6 antag	EBI2 antag	CXCR6 antag conf
C=CCSC1=N/C(=C\c2cc(OCC)c(OC(C)=O)c([N+](=O)[O-])c2)C(=O)S1	-1	46*	25	-7	53*	-7	54*
CCCCc1ccc(-n2nnnc2SCC(=O)Nc2cc(OC)c([N+](=O)[O-])cc2C)cc1	-4	75*	7	-2	1	22	13
C=CCNC(=O)/C(C#N)=C\c1cc(Cl)c(O)c(OCC)c1	1	12	·	·	20	-14	·
O=C(COC(=O)Cc1ccccc1F)NC(=O)NC1CCCC1	-7	9	-7	0	3	0	·
Cc1ccccc1N(CC(=O)NCC1CCCO1)C(=O)C1(C)CC(=O)N=C2C=CC=CN21 (stereo not drawn)	-1	47*	14	-5	6	-7	20
CC(C)Oc1ccc(S(=O)(=O)N2CCOCC2)cc1NC(=O)C1=COCCO1	5	4	-42	0	7	-5	·
COc1ccccc1NC(=O)C1CC(C(C)C)OC1=O (stereo not drawn)	-3	4	14	-4	5	13	·
Cc1nc2c(OCc3ccc(C(F)(F)F)cc3)cccn2c1N(C)CC1CC1	-13	47*	·	·	·	22	24
COC(=O)[C@]1(Cc2ccccc2)N[C@H](c2ccc(-c3ccc(F)cc3)cc2)[C@@H]2C(=O)N(C)C(=O)[C@@H]21	-6	0	12	-5	7	19	·
CCc1noc(C)c1C(=O)N(CCC(C)C)c1c(N)n(Cc2ccccc2)c(=O)[nH]c1=O	2	-2	-19	-6	3	4	·
Cc1ccc(S(=O)(=O)NN=C(c2ccccc2)c2cccs2)cc1	-13	10	·	·	·	-1	·
CCCc1ccc(OCC(O)CN2CCN(c3ccccn3)CC2)cc1 (stereo not drawn)	10	-3	15	-1	5	10	·
Nc1cc(=O)[nH]c(SCC(=O)Nc2ccc(Cl)c(Cl)c2)n1	0	43*	-3	-4	3	1	5
CC1(COS(N)(=O)=O)CCCCC1	2	8	13	6	-3	-19	·
Cc1ccc(NC(=O)c2ccc(Nc3c([N+](=O)[O-])cc([N+](=O)[O-])cc3[N+](=O)[O-])cc2)cc1	1	43*	35	-1	71*	81*	56*
